This sample holds only a part of the variants without activity.
B1: tRNA (parent)
chain: GUUCCGUUGGCGUAAUGGUAACGCGUCUCCCUCCUAAGGAGAAGACUGCGGGUUCGAGUCCCGUACGGAACG

Variants of: B1
Assay: yeast fitness relative to wild type (ratio to wild type); higher = fitter; tRNA-Arg(CCU), competitive growth, 37 C, YPD
In short: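 Variants of the tRNA-Arg(CCU) gene, chemically synthesised with a 3% per-site mutation rate at 69 sites, were placed at the native genomic locus in Saccharomyces cerevisiae. The pooled strains were competed in YPD at 37°C for 24 hours in six parallel replicates. Gene amplicons from the start population and from each end population were read by 100-nucleotide paired-end sequencing. Darwinian fitness relative to wild type came from changes in genotype frequencies; genotypes needed ≥ 100 starting reads, and estimates < 0.5 were set to 0.5.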

Variant | yeast fitness
U7G U16G C61U | ≤ 0.5
U7G U19A C30G C33U C61G | ≤ 0.5
U7G U19A C34U C66U | 0.588
U7G U26C | 0.88
U7G U26C A42U C46U | 0.581
U7G U28A | 0.704
U7G U28C U59C U64C A70C | ≤ 0.5
U7G U32A C46U C60A | ≤ 0.5
U7G U35G | 0.536
U7G U47C | 0.845
U7G U54C | 0.905
U7G U54C C55G | ≤ 0.5
U7G U54C C66A | ≤ 0.5
U7G U59A | 0.754
U7G U64A | 0.971
U8A | 0.741
U8A A14C C24U U26A U28G U54G | ≤ 0.5
U8A A14C C24U U35A G63A | 0.803
U8A A14C C31A G41C C49A G56A A70C | 0.533
U8A A14C C31A G41C C49A G56A G63A G67A | ≤ 0.5
U8A A14C C49G A70U | 0.515
U8A A14G C24G A45C | 0.632
U8A A14G C24G A65C | ≤ 0.5
U8A A14U A15G U32C A57U | 0.599

Variant | yeast fitness
U8A A14U A42G | ≤ 0.5
U8A A15C A20C U28C | ≤ 0.5
U8A A15C A21G C27U C46U | ≤ 0.5
U8A A15C A21G C27U C46U A70G | ≤ 0.5
U8A A15C G18C C49U | 0.603
U8A A15G C27A | 0.549
U8A A15U A37C G68A | ≤ 0.5
U8A A15U C22G C31U A57C U64A G68A | ≤ 0.5
U8A A15U C27G A36G A70C | ≤ 0.5
U8A A15U C29U | ≤ 0.5
U8A A15U C61U | ≤ 0.5
U8A A20C A43U A69C | ≤ 0.5
U8A A20C C31A A57C C66A A69U | ≤ 0.5
U8A A20C C31U | ≤ 0.5
U8A A20C C62A | ≤ 0.5
U8A A20G C33A A57G | ≤ 0.5
U8A A20G U26C A40C | 0.617
U8A A20U C31U A45G | ≤ 0.5
U8A A20U C34U A45C | 0.567
U8A A21C A42U G50A | ≤ 0.5
U8A A21C C29A G39A U54G G58C | ≤ 0.5
U8A A21C G56C | ≤ 0.5
U8A A21G | 0.681
U8A A21G A36G | 0.65

Variant | yeast fitness
U8A A21U C30U G48A G67C A69U | ≤ 0.5
U8A A36C U53C | ≤ 0.5
U8A A36U G48C | 0.668
U8A A37G G41C A43U | ≤ 0.5
U8A A40C | 0.774
U8A A40C C46U | ≤ 0.5
U8A A40C C46U G52A | ≤ 0.5
U8A A40G A42U A45U U59G | ≤ 0.5
U8A A40U G52C | 0.573
U8A A42C G52C | ≤ 0.5
U8A A42U | 0.833
U8A A42U C62A A70C | ≤ 0.5
U8A A42U C62G | ≤ 0.5
U8A A42U U47C C55G | ≤ 0.5
U8A A43C G44C | ≤ 0.5
U8A A43G A45C C49G | 0.58
U8A A43U G52C C60A | ≤ 0.5
U8A A45G C61G C62U | ≤ 0.5
U8A A57U | 0.502
U8A A65C A70U | 0.525
U8A A69C | 0.915
U8A A69G | 0.604
U8A A69U | 0.719
U8A A70U | 0.813

Variant | yeast fitness
U8A C11A A14G C24A C29A C34U C61G A65C | ≤ 0.5
U8A C11A A36G C61G A69G | ≤ 0.5
U8A C11A C27U | 0.546
U8A C11G C34G | 0.624
U8A C11U A15G G63C | ≤ 0.5
U8A C11U A20C | ≤ 0.5
U8A C11U A20C A70U | ≤ 0.5
U8A C11U A37U U64A | 0.545
U8A C11U C31G G38C A40C G56A | ≤ 0.5
U8A C11U C46U | ≤ 0.5
U8A C11U C61U C62U C66A | ≤ 0.5
U8A C11U G25C G39C | ≤ 0.5
U8A C11U G25C G39C A45U | ≤ 0.5
U8A C11U U19C C46A C66U | 0.578
U8A C11U U47G | ≤ 0.5
U8A C11U U47G G67A | ≤ 0.5
U8A C22G A36U | ≤ 0.5
U8A C22G C55G | 0.651
U8A C22U A69C A70C | 0.595
U8A C22U G56A U59A | ≤ 0.5
U8A C24A | 0.624
U8A C24A C30U C31U G48C | 0.58
U8A C24A U28C G56A | 0.556
U8A C24A U64A | ≤ 0.5

Variant | yeast fitness
U8A C24G | ≤ 0.5
U8A C24G A43G C49U | ≤ 0.5
U8A C24G G41C A65G | ≤ 0.5
U8A C24U A40C A42C A45U | ≤ 0.5
U8A C24U A40U A42C A45U | 0.563
U8A C24U A40U A42C A45U C49U | ≤ 0.5
U8A C24U A40U A42C A45U C61U | ≤ 0.5
U8A C24U U28C A40C G67C | ≤ 0.5
U8A C24U U47C | 0.575
U8A C27A A37U | ≤ 0.5
U8A C27A A37U A57U | ≤ 0.5
U8A C27A G39C G51C | ≤ 0.5
U8A C27G G39A C46U G67A | ≤ 0.5
U8A C27U A43U | ≤ 0.5
U8A C29A U54C | ≤ 0.5
U8A C29G A40G | 0.639
U8A C29G A40G G63A | ≤ 0.5
U8A C29G A70G | ≤ 0.5
U8A C29U C31A G38A | ≤ 0.5
U8A C29U C33U U53A U59G | ≤ 0.5
U8A C29U C34U C49A G67A | ≤ 0.5
U8A C29U G51C | 0.571
U8A C30A A37G C46U A57C | 0.579
U8A C30A A65G | 0.543

Variant | yeast fitness
U8A C30G C46A G63A | ≤ 0.5
U8A C30G U59A | ≤ 0.5
U8A C30U A57C | ≤ 0.5
U8A C31A | 0.605
U8A C31A C33G | 0.542
U8A C31G A42C C55U G68A | ≤ 0.5
U8A C31G C46U C60A | ≤ 0.5
U8A C31G C55U G67C | ≤ 0.5
U8A C31U A37G | ≤ 0.5
U8A C31U C60A C62G A70C | ≤ 0.5
U8A C33G A42U A43U C49U A65C G68C | ≤ 0.5
U8A C33U G67A | ≤ 0.5
U8A C34A A65U | ≤ 0.5
U8A C34G | ≤ 0.5
U8A C34G A37U A42U A57G | ≤ 0.5
U8A C34U C55U C66A | ≤ 0.5
U8A C34U U35A C46U A70U | ≤ 0.5
U8A C46A G68C | ≤ 0.5
U8A C46U A57C | 0.635
U8A C60A | ≤ 0.5
U8A C61A A65U | 0.554
U8A C61A G67C | 0.561
U8A C62U | 0.7
U8A C66A G68C | ≤ 0.5

Variant | yeast fitness
U8A C66G G68C | ≤ 0.5
U8A G9A A37U C46U C61U C66U | ≤ 0.5
U8A G9A C60G | ≤ 0.5
U8A G9A G67A | 0.553
U8A G9C G38A A40C | ≤ 0.5
U8A G9C U47A G68C | ≤ 0.5
U8A G9U A42C G52C | ≤ 0.5
U8A G10A A43C | 0.646
U8A G10A G67U | ≤ 0.5
U8A G10A U26G G58A | ≤ 0.5
U8A G10C A20U G41U C62U G68C | 0.799
U8A G10C A20U G41U G51C | ≤ 0.5
U8A G10C C11U C24U A42C U47C | 0.777
U8A G10C C66U | ≤ 0.5
U8A G12A | 0.824
U8A G12A A14C A57U G67C | ≤ 0.5
U8A G12A A20C G56C U59A | 0.581
U8A G12A C22A C31G A65C | ≤ 0.5
U8A G12A C22A C31G G58A C61A | ≤ 0.5
U8A G12A G44A C60U G67C | ≤ 0.5
U8A G12C A21C C27G C31U G52A | 0.59
U8A G12C U47A C62U | 0.545
U8A G17A C22U | 0.607
